From ChEMBL document CHEMBL3352173, “Optimization of pyrrolamide topoisomerase II inhibitors toward identification of an antibacterial clinical candidate (AZD5099)” (J Med Chem, 2014)
Values after ≈ are worked out from the molar mass of the structure shown.

Assays:
Staphylococcus aureus [1] = experiment: Antimicrobial activity against 2 times drug resistance selected Staphylococcus aureus ARC516-1F by broth microdilution/CLSI method; format: functional
Staphylococcus aureus [2] = experiment: Antimicrobial activity against 2 times drug resistance selected Staphylococcus aureus ARC516-2F by broth microdilution/CLSI method; format: functional
Staphylococcus aureus [3] = experiment: Antimicrobial activity against Staphylococcus aureus ARC516 by broth microdilution/CLSI method; format: functional
[4] = Percentage unbound in rat plasma; format: ADME, cell-free
[5] = Bioavailability in dog at 10 mg/kg, iv; format: ADME, organism-based, Canis lupus familiaris; conditions: plasma
[6] = Percentage unbound in mouse plasma; format: ADME, cell-free
Escherichia coli [7] = experiment: Antimicrobial activity against Escherichia coli tolC- by broth microdilution/CLSI method; format: functional; conditions: Escherichia coli; read-out: MIC
[8] = Solubility of the compound; format: physicochemical
[9] = Clearance in CD1 mouse at 10 mg/kg, iv; format: ADME, organism-based; set-up: dose 10 mg/kg, route intravenous; conditions: in vivo
[10] = Bioavailability in CD1 mouse at 10 mg/kg, […]; format: ADME, organism-based; conditions: in vivo
[11] = Clearance in dog at 10 mg/kg, iv; format: ADME, organism-based, Canis lupus familiaris; set-up: dose 10 mg/kg, route intravenous; conditions: plasma
Staphylococcus aureus [12] = experiment: Antibacterial activity against methicillin-sensitive Staphylococcus aureus ARC516 infected in neutropenic CD1 mouse thigh model assessed as decrease in bacterial viable counts at 30 mg/kg, ip q6; format: functional; conditions: route intraperitoneal
Procedure, shortened: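 Read-out is viable CFU recovered from the infected thigh after treatment. The change is expressed as log CFU relative to the bacterial burden at the start of treatment (the pre-treatment inoculum). Untreated infected controls are run in parallel and counted over the same infection-to-treatment interval.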

[13] = Ratio of MIC for methicillin, quinolone-resistant Staphylococcus aureus to fraction unbound in human plasma; format: ADME
Staphylococcus aureus [14] = experiment: Antibacterial activity against methicillin-sensitive Staphylococcus aureus ARC516 infected in ip dosed neutropenic CD1 mouse thigh model assessed as decrease in bacterial viable counts treated for q6; format: functional; conditions: ARC516, Thigh muscle
DNA gyrase subunit B = DNA gyrase subunit B (Staphylococcus aureus, UniProt P0A0K8); experiment: Inhibition of ATPase activity of Staphylococcus aureus GyrB
Procedure, shortened: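 IC50 was determined against S. aureus GyrB in the routine screening assay. The enzyme concentration limits resolution below 10 nM.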

[15] = Bioavailability in Wistar rat at 10 mg/kg, […]; format: ADME, organism-based; conditions: in vivo
Escherichia coli [16] = experiment: Antimicrobial activity against wild-type Escherichia coli Eco523 by broth microdilution/CLSI method; format: functional; conditions: Escherichia coli, Eco523; read-out: MIC
[17] = Clearance in rat at 10 mg/kg, iv; format: ADME, organism-based; set-up: dose 10 mg/kg, route intravenous; conditions: in vivo
Streptococcus pyogenes = experiment: Antimicrobial activity against Streptococcus pyogenes by broth microdilution/CLSI method; format: functional
[18] = Percentage unbound in human plasma; format: ADME, cell-free
[19] = Octanol-phosphate buffer distribution coefficient, log D of the compound at pH 7.4 by shake flask method; format: physicochemical
[20] = AUC in methicillin-sensitive Staphylococcus aureus ARC516 infected in neutropenic CD1 mouse thigh model at 30 mg/kg, ip q6; format: ADME, organism-based; set-up: dose 30 mg/kg, route intraperitoneal; conditions: in vivo
[21] = Clearance in TR-negative Wistar rat at 10 mg/kg, iv; format: ADME, organism-based; set-up: dose 10 mg/kg, route intravenous; conditions: in vivo
Streptococcus pneumoniae = experiment: Antibacterial activity against Streptococcus pneumoniae by broth microdilution/CLSI method; format: functional; conditions: Streptococcus pneumoniae; read-out: MIC
Staphylococcus aureus [22] = experiment: Antimicrobial activity against methicillin, quinolone-resistant Staphylococcus aureus by broth microdilution/CLSI method; format: functional; conditions: Staphylococcus aureus; read-out: MIC
Moraxella catarrhalis = experiment: Antimicrobial activity against Moraxella catarrhalis by broth microdilution/CLSI method; format: functional; conditions: Moraxella catarrhalis; read-out: MIC
[23] = Dissociation constant, pKa of the compound; format: physicochemical
Staphylococcus aureus [24] = experiment: Antimicrobial activity against methicillin-sensitive Staphylococcus aureus by broth microdilution/CLSI method; format: functional; conditions: Staphylococcus aureus; read-out: MIC
Haemophilus influenzae [25] = experiment: Antimicrobial activity against Haemophilus influenzae by broth microdilution/CLSI method; format: functional; conditions: Haemophilus influenzae; for MIC: read-out: MIC
[26] = Clearance in Wistar rat at 10 mg/kg, iv; format: ADME, organism-based; set-up: dose 10 mg/kg, route intravenous; conditions: in vivo
[27] = Percentage unbound in dog plasma; format: ADME, cell-free, Canis lupus familiaris
Mus musculus = experiment: fAUC in methicillin-sensitive Staphylococcus aureus ARC516 infected in neutropenic CD1 mouse thigh model at 30 mg/kg, ip q6; format: ADME, organism-based; set-up: dose 30 mg/kg, route intraperitoneal; conditions: in vivo
Enterococcus faecalis = experiment: Antimicrobial activity against Enterococcus faecalis by broth microdilution/CLSI method; format: functional
Staphylococcus aureus [28] = experiment: Antimicrobial activity against Staphylococcus aureus by broth microdilution/CLSI method; format: functional
Enterococcus faecium = experiment: Antimicrobial activity against Enterococcus faecium by broth microdilution/CLSI method; format: functional
Haemophilus influenzae [29] = experiment: Antimicrobial activity against amoxicillin-resistant Haemophilus influenzae by broth microdilution/CLSI method; format: functional
[30] = target: T1, ATP-binding cassette sub-family C member 2 (Homo sapiens, UniProt Q92887); experiment: Inhibition of ATPase activity of human MRP2 assessed as inorganic phosphate
[31] = target: T2, ATP-binding cassette sub-family C member 2 (Rattus norvegicus, UniProt Q63120); experiment: Inhibition of ATPase activity of rat Mrp2 assessed as inorganic phosphate
[32] = target: T1, ATP-binding cassette sub-family C member 2; experiment: Stimulation of ATPase activity of human MRP2 assessed as inorganic phosphate
[33] = target: T2, ATP-binding cassette sub-family C member 2; experiment: Stimulation of ATPase activity of rat Mrp2 assessed as inorganic phosphate

T2 sequence (Q63120 whole entry): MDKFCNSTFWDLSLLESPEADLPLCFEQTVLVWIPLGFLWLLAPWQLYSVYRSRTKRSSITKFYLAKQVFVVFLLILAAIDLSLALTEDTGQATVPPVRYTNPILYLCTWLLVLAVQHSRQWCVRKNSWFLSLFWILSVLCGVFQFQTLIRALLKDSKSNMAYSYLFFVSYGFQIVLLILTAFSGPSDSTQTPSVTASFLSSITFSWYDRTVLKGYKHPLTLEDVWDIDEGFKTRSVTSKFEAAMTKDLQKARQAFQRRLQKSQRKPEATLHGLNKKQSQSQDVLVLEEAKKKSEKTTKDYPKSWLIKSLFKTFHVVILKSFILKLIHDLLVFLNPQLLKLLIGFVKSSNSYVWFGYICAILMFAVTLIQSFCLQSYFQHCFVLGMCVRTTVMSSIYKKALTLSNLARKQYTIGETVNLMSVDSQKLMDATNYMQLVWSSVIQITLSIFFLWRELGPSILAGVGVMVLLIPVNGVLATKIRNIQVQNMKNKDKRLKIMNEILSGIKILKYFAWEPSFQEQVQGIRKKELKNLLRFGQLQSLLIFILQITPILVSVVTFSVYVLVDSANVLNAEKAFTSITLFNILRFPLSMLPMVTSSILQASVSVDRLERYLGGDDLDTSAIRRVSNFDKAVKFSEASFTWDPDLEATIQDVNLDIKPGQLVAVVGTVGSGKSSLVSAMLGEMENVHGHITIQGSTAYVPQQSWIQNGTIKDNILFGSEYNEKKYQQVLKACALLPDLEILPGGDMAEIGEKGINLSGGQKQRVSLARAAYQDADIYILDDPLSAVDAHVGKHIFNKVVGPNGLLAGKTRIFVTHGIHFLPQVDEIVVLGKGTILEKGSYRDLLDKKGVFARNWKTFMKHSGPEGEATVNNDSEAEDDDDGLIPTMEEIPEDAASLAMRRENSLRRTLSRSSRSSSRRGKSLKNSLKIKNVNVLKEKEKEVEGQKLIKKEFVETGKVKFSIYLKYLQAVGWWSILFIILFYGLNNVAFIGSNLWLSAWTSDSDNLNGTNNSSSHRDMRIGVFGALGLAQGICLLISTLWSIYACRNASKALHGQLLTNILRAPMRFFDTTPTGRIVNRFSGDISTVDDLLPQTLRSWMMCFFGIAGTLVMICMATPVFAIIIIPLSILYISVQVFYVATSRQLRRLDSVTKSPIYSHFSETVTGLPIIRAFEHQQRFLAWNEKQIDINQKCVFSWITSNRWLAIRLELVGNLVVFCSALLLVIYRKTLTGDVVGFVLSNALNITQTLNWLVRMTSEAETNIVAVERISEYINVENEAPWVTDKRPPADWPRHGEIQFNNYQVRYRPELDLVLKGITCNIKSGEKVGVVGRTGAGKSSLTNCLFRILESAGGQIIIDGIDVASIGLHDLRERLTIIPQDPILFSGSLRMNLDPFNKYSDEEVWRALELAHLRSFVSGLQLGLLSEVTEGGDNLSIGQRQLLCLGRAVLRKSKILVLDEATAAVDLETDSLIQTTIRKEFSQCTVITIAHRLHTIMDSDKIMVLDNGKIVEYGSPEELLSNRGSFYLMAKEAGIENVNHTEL
Sequence of DNA gyrase subunit B (P0A0K8 whole entry): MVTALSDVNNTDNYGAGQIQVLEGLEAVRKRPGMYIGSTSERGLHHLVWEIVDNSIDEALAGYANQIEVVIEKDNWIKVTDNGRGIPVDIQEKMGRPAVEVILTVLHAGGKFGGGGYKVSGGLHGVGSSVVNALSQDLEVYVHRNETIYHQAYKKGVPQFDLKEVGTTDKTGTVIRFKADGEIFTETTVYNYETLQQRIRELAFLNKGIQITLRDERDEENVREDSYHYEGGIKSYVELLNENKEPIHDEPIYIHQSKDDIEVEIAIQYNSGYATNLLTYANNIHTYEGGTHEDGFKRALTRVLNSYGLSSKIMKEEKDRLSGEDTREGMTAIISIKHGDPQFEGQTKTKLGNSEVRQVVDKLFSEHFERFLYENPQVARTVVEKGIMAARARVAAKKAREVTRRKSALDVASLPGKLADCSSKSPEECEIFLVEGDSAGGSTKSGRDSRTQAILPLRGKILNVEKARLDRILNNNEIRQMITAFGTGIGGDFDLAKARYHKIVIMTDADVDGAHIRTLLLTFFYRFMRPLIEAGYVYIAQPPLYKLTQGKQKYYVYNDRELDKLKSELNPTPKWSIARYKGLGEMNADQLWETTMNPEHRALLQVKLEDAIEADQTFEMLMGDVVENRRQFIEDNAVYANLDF
T1 sequence (Q92887 whole entry): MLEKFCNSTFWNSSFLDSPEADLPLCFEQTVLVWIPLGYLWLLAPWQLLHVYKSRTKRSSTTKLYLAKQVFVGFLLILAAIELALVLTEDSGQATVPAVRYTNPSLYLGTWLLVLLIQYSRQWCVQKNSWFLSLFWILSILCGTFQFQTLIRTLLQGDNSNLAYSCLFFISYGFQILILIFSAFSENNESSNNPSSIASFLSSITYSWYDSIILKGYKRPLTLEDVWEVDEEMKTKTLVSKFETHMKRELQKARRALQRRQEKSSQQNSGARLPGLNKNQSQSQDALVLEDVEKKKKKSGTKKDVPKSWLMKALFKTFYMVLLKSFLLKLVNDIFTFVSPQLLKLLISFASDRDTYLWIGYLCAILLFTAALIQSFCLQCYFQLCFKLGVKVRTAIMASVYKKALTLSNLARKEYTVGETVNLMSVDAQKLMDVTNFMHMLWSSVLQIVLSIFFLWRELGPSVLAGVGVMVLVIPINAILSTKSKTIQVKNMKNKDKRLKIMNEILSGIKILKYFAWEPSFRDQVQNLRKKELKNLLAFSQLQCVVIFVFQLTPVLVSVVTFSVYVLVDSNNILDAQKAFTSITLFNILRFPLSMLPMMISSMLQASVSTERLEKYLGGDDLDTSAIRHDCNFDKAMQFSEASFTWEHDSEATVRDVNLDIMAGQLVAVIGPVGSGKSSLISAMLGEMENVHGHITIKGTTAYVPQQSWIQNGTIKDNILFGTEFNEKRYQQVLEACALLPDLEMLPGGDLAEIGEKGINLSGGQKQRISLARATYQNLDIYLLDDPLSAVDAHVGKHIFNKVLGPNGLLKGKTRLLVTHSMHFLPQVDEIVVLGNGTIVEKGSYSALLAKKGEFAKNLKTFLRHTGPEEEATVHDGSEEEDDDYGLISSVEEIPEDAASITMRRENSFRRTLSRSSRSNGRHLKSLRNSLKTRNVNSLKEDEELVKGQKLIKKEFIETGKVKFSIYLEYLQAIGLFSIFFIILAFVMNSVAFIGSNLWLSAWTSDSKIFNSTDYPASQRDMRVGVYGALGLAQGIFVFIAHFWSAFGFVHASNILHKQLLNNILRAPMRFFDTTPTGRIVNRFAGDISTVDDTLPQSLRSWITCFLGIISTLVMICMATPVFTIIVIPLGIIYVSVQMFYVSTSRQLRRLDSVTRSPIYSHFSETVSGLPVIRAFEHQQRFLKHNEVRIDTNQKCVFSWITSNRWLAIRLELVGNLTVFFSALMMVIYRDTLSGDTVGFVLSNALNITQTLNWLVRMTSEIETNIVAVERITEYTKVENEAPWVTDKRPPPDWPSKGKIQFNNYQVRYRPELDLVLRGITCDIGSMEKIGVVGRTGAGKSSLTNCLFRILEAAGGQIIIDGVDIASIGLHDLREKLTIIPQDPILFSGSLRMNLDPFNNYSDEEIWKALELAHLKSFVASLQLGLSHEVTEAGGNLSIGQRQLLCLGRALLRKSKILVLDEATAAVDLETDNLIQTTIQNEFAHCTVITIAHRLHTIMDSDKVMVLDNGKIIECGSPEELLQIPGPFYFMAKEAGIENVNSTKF

Row | SMILES | fraction unbound [4] | bioavailability [5] | fraction unbound [6] | MIC (Escherichia coli [7]) | solubility [8] | clearance [9] | bioavailability [10] | clearance [11] | Ratio [13] | IC50 (DNA gyrase subunit B) | bioavailability [15] | MIC (Escherichia coli [16]) | clearance [17] | MIC (Streptococcus pyogenes) | fraction unbound [18] | logD [19] | clearance [21] | MIC (Streptococcus pneumoniae) | MIC (Staphylococcus aureus [22]) | MIC (Moraxella catarrhalis) | further results
1 | CC(=O)NC[C@H]1CN(c2ccc(N3CCOCC3)c(F)c2)C(=O)O1 [LINEZOLID] |  |  |  |  |  |  |  |  |  |  |  |  |  |  |  |  |  |  |  |  | MIC (Staphylococcus aureus [1]): 1 µg/mL (≈ 2.96 µM); MIC (Staphylococcus aureus [2]): 0.5 µg/mL (≈ 1.48 µM); MIC (Staphylococcus aureus [3]): 1 µg/mL (≈ 2.96 µM)
2 | CO[C@H]1CN(c2nc(-c3ncccn3)c(C(=O)O)s2)CC[C@H]1NC(=O)c1[nH]c(C)c(Cl)c1Cl | 0.19 | 100% | 0.18 | 0.5 µg/mL (≈ 0.978 µM) | 350 µM (≈ 179 µg/mL) | 22 mL/min/kg | 100% | 1.9 mL/min/kg | 1.25 | < 0.01 µM | 100% | 23 µg/mL (≈ 45 µM) | 34 mL/min/kg | 0.016 µg/mL (≈ 0.0313 µM) | 0.096 | 0.54 | 9.3 mL/min/kg | 0.008 µg/mL (≈ 0.0156 µM) | 0.12 µg/mL (≈ 0.235 µM) | 0.031 µg/mL (≈ 0.0606 µM) | deltalog10CFU (Staphylococcus aureus [12]): -1.57; MIC (Staphylococcus aureus [14]): 0.06 µg/mL (≈ 0.117 µM); AUC [20]: 37600 ng·h/mL; pKa [23]: 5.2; MIC (Staphylococcus aureus [24]): 0.09 µg/mL (≈ 0.176 µM); MIC (Haemophilus influenzae [25]): 0.2 µg/mL (≈ 0.391 µM); clearance [26]: 18 mL/min/kg; fraction unbound [27]: 0.24; fAUC (Mus musculus): 6700 ng·h/mL
3 | CC[C@H]1OC(=O)[C@H](C)[C@@H](O[C@H]2C[C@@](C)(OC)[C@@H](O)[C@H](C)O2)[C@H](C)[C@@H](O[C@@H]2O[C@H](C)C[C@H](N(C)C)[C@H]2O)[C@](C)(O)C[C@@H](C)CN(C)[C@H](C)[C@@H](O)[C@]1(C)O [AZITHROMYCIN] |  |  |  |  |  |  |  |  |  |  |  |  |  |  |  |  |  |  |  |  | MIC90 (Enterococcus faecalis): > 128 µg/mL; MIC90 (Staphylococcus aureus [28]): > 128 µg/mL; MIC90 (Enterococcus faecium): > 128 µg/mL; MIC90 (Haemophilus influenzae [25]): 2 µg/mL (≈ 2.67 µM); MIC90 (Haemophilus influenzae [29]): 2 µg/mL (≈ 2.67 µM)
4 | COCCNC(=O)c1nc(N2CC[C@@H](NC(=O)c3[nH]c(C)c(Cl)c3Cl)[C@@H](OC)C2)sc1C(=O)O | 0.038 | 100% | 0.0585 | 0.62 µg/mL (≈ 1.16 µM) | 880 µM (≈ 470 µg/mL) | 57 mL/min/kg | 57% | 3 mL/min/kg | 3.3 | < 0.01 µM | 34% | 24 µg/mL (≈ 44.9 µM) | 9.5 mL/min/kg | 0.017 µg/mL (≈ 0.0318 µM) | 0.027 | 1.2 | 1.5 mL/min/kg | 0.018 µg/mL (≈ 0.0337 µM) | 0.089 µg/mL (≈ 0.167 µM) | 0.17 µg/mL (≈ 0.318 µM) | IC50 [30]: 100 µM; pKa [23]: 4.4; MIC (Staphylococcus aureus [24]): 0.078 µg/mL (≈ 0.146 µM); MIC (Haemophilus influenzae [25]): 0.15 µg/mL (≈ 0.281 µM); clearance [26]: 2.1 mL/min/kg; fraction unbound [27]: 0.082; IC50 [31]: 78 µM; EC50 [32]: > 200 µM; EC50 [33]: > 200 µM
